In brackets after ≈: the same amount, converted by molar mass. Activity calls are given as the source filed them. The rule behind the calls is not given here.
Tests used:
[1] = target: T1, NAD-dependent protein deacetylase sirtuin-2 (Homo sapiens, UniProt Q8IXJ6); test: Inhibition of human recombinant SIRT2 assessed as deacetylation of N-acetyl lysine residue in p53 (317 to 320) after 30 mins by luciferase-mediated luminescence assay
T1 sequence (Q8IXJ6 whole entry): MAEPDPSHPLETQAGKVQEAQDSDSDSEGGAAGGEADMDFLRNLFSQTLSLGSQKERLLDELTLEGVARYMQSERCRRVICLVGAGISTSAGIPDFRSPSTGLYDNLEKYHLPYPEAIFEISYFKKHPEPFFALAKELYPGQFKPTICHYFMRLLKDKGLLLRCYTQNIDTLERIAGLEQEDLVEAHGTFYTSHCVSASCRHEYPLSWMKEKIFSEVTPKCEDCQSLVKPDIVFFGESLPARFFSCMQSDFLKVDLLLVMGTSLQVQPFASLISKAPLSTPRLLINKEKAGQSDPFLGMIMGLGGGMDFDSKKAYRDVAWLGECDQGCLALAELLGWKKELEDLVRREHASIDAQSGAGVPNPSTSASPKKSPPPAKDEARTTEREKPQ

[2] = Cytotoxicity against human IMR90 cells assessed as cell viability after 72 hrs by MTS assay; assay type: cell-based; conditions: IMR-90, 72 h
[3] = target: T2, NAD-dependent protein deacetylase sirtuin-2 (Homo sapiens) (UniProt Q8IXJ6); test: Inhibition of SIRT2 in human HepG2 cells assessed as increase in acetylated p53 at Lys382 and alpha-tubulin level at 2 to 4 uM after 6 hrs by Western blot analysis; assay type: cell-based
T2 sequence (whole entry): T1 sequence (Q8IXJ6 whole entry)
In short: (§1)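 Cells seeded at 50,000 cells/mL in high-glucose DMEM containing compound (0.5% v/v DMSO) and incubated at 37 °C, 5% CO2: HepG2 6 h, MDA-MB-231 24 h. Washed cells were lysed on ice ≥20 min in Tris/NaCl/EDTA/Triton buffer with protease and phosphatase inhibitors, then protein measured by Bradford. SDS-PAGE blots were probed overnight at 4 °C with primary antibodies and detected by HRP/ECL, with re-probing after stripping. Each blot was repeated ≥3 times.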

Homo sapiens [4] = organism: Homo sapiens; test: Inhibition of protease (unknown origin) using deacetylated peptide as substrate assessed as luminescence at 10 uM after 30 mins relative to control; parameters: scale not given: the % may be the effect or the level left
In short: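 Counter-screen without sirtuin: compound from DMSO stock diluted in Sirt-Glo buffer, then Sirt-Glo reagent added carrying non-acetylated control peptide. DMSO was 2.5% v/v. Mixed by shaking 30 min at 25 °C, then luminescence read. Result is % of control (peptide plus reagent in vehicle) after subtracting the vehicle-only blank.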

[5] = Self-aggregation of the compound in PBS assessed as derived light scattering count rate at 1 uM at pH 7.4 (reference value: 15.5 +/- 0.4 kilocount/sec); assay type: physicochemical; conditions: buffer, pH 7.4, 1 µM
Homo sapiens [6] = organism: Homo sapiens; test: Inhibition of protease (unknown origin) using deacetylated peptide as substrate assessed as luminescence at 25 uM after 30 mins relative to control; parameters: scale not given: the % may be the effect or the level left
[7] = Solubility of the compound in phosphate buffer at pH 7.4 at 25 degC by turbimetric method; assay type: physicochemical
In short: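 Turbidimetric solubility. Compound from DMSO stock was added to phosphate buffer pH 7.4 at 1–50 µM final, with 1% v/v DMSO. Plate shaken 30 min at 25 °C and absorbance read at 620 nm. Solubility is assigned to the concentration range where absorbance rises two-fold or more, from 3 separate determinations.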

MDA-MB-231 = test: Growth inhibition of human MDA-MB-231 cells after 72 hrs by MTS assay; assay type: functional, cell-based; conditions: MDA-MB-231, 72 h
In short: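 Cells in DMEM with 10% heat-treated FBS and penicillin/streptomycin, subcultured at 85–90% confluence and used within 15 passages. Seeded 2500 cells/well and grown 24 h, then compound was added (0.5% v/v DMSO final) for 72 h at 37 °C, 5% CO2. MTS was added for 4 h in the dark and absorbance read at 490 nm. Viability is corrected for compound and vehicle blanks.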

[8] = Self-aggregation of the compound in PBS assessed as derived light scattering count rate at 10 uM at pH 7.4 (reference value: 15.5 +/- 0.4 kilocount/sec); assay type: physicochemical; conditions: buffer, pH 7.4, 10 µM
Homo sapiens [9] = organism: Homo sapiens; test: Inhibition of protease (unknown origin) using deacetylated peptide as substrate assessed as luminescence at 100 uM after 30 mins relative to control; parameters: scale not given: the % may be the effect or the level left
[10] = target: T2, NAD-dependent protein deacetylase sirtuin-2 (Homo sapiens); test: Inhibition of SIRT2 in human MDA-MB-231 cells assessed as increase in acetylated p53 at Lys382 and alpha-tubulin level at 2 to 4 uM after 24 hrs by Western blot analysis; assay type: cell-based; in short: as §1
[11] = target: T3, NAD-dependent protein deacetylase sirtuin-1 (Homo sapiens) (UniProt Q96EB6); test: Inhibition of human recombinant SIRT1 assessed as deacetylation of N-acetyl lysine residue in p53 (317 to 320) at 10 uM after 30 mins by luciferase-mediated luminescence assay relative to control
T3 sequence (whole entry): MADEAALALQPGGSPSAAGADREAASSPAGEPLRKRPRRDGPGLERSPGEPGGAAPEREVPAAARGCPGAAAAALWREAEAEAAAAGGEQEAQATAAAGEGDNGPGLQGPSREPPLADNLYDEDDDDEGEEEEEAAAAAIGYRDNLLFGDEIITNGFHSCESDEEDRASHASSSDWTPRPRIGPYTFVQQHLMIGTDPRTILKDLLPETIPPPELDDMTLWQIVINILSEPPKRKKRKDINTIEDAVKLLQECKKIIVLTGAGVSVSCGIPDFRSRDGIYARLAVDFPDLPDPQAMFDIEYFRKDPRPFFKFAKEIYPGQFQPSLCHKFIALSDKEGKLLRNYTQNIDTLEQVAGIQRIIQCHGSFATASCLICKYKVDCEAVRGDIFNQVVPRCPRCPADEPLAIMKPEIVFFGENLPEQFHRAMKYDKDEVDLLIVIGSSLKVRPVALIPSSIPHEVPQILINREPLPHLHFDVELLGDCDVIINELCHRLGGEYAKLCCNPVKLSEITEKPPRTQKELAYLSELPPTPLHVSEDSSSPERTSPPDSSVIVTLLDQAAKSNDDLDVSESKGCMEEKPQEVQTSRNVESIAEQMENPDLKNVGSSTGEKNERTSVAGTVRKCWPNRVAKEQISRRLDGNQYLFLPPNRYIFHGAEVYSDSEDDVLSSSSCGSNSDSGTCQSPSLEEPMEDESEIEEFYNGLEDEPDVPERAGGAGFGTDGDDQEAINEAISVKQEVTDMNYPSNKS
In short: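 Recombinant human SIRT1 at 0.1 unit/well, with the enzyme amount chosen from the mid-linear range of a signal-to-noise titration, in Sirt-Glo buffer. Serially diluted inhibitor in DMSO covers a 10^3-fold range, with 2.5% DMSO final. The single-point screen is at a fixed 10 µM. Enzyme and inhibitor were agitated 30 min at 25 °C, then Sirt-Glo reagent added and shaken another 30 min at 25 °C before luminescence was read. Activity is % of the enzyme-only control after blank subtraction. IC50 comes from a sigmoidal fit of % activity against log concentration, run in triplicate across ≥2 independent experiments.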

[12] = Inhibition of luciferase (unknown origin) using deacetylated peptide as substrate assessed as luminescence at 25 uM after 30 mins relative to control; parameters: scale not given: the % may be the effect or the level left

Structure (SMILES): CCCCCCCCn1c2c(c3cc(-c4ccc(S(C)(=O)=O)cc4)ccc31)CNCC2
- IC50 [1]: 3.8 µM
- IC50 [2]: 2720 nM
- inhibition [3]: Active
- Activity (Homo sapiens [4]): 96.5%
- Activity [5]: 15.6 kC/sec
- Activity (Homo sapiens [6]): 94.9%
- solubility kinetic [7]: 3.1 µM (≈ 1.36 µg/mL)
- IC50 (MDA-MB-231): 2100 nM
- Activity [8]: 95 kC/sec
- Activity (Homo sapiens [9]): 94.3%
- inhibition [10]: Active
- inhibition [11]: 48.5%
- Activity [12]: 94.9%

Reference: ChEMBL document CHEMBL3407343, “Functionalized tetrahydro-1H-pyrido[4,3-b]indoles: a novel chemotype with Sirtuin 2 inhibitory activity” (Eur J Med Chem, 2015)
